Data as given in ChEMBL document CHEMBL1136516, “Synthesis, pharmacology and pharmacokinetics of 3-(4-aryl-piperazin-1-ylalkyl)-uracils as uroselective alpha1A-antagonists” (Bioorg Med Chem Lett, 2003).

How the values were obtained:
[1] = target: T1, Alpha-1D adrenergic receptor (Homo sapiens, UniProt P25100); experiment: Inhibition of [3H]prazosin binding to CHO-K1 whole cells expressing human cloned Alpha-1D adrenergic receptor; type: cell-based
T1 sequence (P25100 whole entry): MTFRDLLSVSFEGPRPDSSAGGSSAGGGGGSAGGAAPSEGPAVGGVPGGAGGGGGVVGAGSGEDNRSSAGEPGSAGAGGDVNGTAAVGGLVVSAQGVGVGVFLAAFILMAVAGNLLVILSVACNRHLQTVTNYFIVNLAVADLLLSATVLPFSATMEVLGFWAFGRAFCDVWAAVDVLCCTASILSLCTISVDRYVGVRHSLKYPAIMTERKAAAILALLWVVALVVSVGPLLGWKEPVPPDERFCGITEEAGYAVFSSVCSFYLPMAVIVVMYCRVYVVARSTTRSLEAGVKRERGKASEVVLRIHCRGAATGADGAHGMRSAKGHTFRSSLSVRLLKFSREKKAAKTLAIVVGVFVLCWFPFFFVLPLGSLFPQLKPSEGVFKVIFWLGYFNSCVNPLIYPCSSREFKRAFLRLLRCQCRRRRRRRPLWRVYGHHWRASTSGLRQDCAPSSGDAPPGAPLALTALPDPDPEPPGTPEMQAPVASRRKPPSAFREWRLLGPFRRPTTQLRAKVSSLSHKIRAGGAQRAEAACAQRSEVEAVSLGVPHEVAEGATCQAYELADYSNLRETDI

[2] = target: T2, Alpha-1A adrenergic receptor (Homo sapiens, UniProt P35348); experiment: Inhibition of [3H]prazosin binding to CHO-K1 whole cells expressing human cloned Alpha-1A adrenergic receptor; type: cell-based
T2 sequence (P35348 whole entry): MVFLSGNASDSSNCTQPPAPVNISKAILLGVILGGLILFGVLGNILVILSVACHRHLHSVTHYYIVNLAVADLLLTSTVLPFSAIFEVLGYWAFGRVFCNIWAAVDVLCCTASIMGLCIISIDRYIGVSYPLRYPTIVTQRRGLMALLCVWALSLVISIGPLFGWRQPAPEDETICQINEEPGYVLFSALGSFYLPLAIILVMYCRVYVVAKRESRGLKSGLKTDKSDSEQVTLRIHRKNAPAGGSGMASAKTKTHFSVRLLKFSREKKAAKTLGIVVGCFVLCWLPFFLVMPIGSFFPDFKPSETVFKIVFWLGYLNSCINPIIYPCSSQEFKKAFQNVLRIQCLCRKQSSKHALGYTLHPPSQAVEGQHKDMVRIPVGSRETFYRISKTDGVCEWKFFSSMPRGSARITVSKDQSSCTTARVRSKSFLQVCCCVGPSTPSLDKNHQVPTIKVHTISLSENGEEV

[3] = target: T3, Alpha-1B adrenergic receptor (Homo sapiens, UniProt P35368); experiment: Inhibition of [3H]prazosin binding to CHO-K1 whole cells expressing human cloned Alpha-1B adrenergic receptor; type: cell-based
T3 sequence (P35368 whole entry): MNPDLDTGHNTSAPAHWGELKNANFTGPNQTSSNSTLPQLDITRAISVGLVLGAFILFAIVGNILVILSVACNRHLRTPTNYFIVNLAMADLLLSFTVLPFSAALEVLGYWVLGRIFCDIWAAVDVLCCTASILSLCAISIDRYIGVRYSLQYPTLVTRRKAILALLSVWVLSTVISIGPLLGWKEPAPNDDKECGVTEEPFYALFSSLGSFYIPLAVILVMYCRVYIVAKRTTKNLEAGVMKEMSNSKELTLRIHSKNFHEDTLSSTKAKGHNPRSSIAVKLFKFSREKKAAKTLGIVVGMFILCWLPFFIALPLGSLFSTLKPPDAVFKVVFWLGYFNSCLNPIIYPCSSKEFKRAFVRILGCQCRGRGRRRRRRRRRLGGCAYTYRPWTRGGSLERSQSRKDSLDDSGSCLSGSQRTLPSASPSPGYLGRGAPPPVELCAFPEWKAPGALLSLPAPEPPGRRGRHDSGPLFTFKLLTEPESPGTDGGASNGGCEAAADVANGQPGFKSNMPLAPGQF

[4] = Oral bioavailability in dog (i.v. dosing); type: ADME, organism-based, Canis lupus familiaris; conditions: in vivo
Summary of the method: (§1)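 Single dose of 0.3 mg/kg given to dogs both iv and po in a cross-over design, four dogs per compound, with the compound dosed as a salt. Terminal half-life, volume of distribution (calculated after iv dosing only), clearance and oral bioavailability were taken from these single-dose pharmacokinetic profiles.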

[5] = Oral bioavailability in dog; type: ADME, organism-based, Canis lupus familiaris; conditions: in vivo; summary of the method: as §1
[6] = Half life period by po administration in dog at a dose of 0.3 mg/kg; type: ADME, organism-based, Canis lupus familiaris; set-up: dose 0.3 mg/kg, route oral; conditions: in vivo; summary of the method: as §1
[7] = Plasma clearance by iv administration in dog at a dose of 0.3 mg/kg; type: ADME, organism-based, Canis lupus familiaris; set-up: dose 0.3 mg/kg, route intravenous; summary of the method: as §1
[8] = Half life period by iv administration in dog at a dose of 0.3 mg/kg; type: ADME, organism-based, Canis lupus familiaris; set-up: dose 0.3 mg/kg, route intravenous; conditions: in vivo; summary of the method: as §1
[9] = Volume of distribution by as 4 fold increase by iv administration in dogs; type: ADME, organism-based, Canis lupus familiaris; conditions: dog, in vivo; summary of the method: as §1
Canis familiaris = species: Canis familiaris; experiment: In vitro relative rate of metabolism was determined in dog liver microsomes; type: ADME, Canis lupus familiaris
[10] = target: Alpha adrenergic receptor (1a and 1d) (Homo sapiens) (UniProt P35348+P25100); experiment: Ratio of binding affinities for human cloned alpha1D- adrenoceptor to that of human cloned alpha1A- adrenoceptor (alpha-1D/alpha-1A); type: protein assay
Summary of the method: (§2)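 Ratio of α1B (or α1D) to α1A binding affinity, calculated from pKi values for [3H]-prazosin displacement at cloned human subtypes expressed in CHO-K1 membranes or whole cells.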

[11] = target: T4, Alpha-1D adrenergic receptor (Rattus norvegicus) (UniProt P23944); experiment: Antagonist inhibition noradrenaline-stimulated contractions of rat aortic strings for Alpha-1D adrenergic receptor; type: functional
T4 sequence (whole entry): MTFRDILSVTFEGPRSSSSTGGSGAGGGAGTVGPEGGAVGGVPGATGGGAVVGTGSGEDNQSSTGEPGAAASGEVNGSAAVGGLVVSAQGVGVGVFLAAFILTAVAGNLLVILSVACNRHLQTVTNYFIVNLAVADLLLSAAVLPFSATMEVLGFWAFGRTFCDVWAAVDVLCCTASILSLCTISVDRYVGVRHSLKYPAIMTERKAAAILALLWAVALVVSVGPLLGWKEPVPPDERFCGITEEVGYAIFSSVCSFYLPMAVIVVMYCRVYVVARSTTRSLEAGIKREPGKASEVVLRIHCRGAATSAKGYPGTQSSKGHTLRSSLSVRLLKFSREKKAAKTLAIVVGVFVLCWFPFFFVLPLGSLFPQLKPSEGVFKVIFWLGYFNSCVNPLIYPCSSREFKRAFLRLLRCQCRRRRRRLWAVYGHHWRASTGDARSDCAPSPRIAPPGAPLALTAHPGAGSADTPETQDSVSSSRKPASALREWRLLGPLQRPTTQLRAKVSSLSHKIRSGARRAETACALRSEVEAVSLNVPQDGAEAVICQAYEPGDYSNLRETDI

[12] = target: Adrenergic receptors; alpha-1 A & B (Homo sapiens) (UniProt P35348+P35368); experiment: Ratio of binding affinities for human cloned alpha1B- adrenoceptor to that of human cloned alpha1A- adrenoceptor (alpha-1B/alpha-1A); type: protein assay; summary of the method: as §2
[13] = system: Alpha-1D/alpha-1A adrenergic receptors (rat/rabbit); experiment: Ratio of antagonistic activities against alpha-1D vs alpha-1A determined in rat aorta and rabbit bladder neck respectively
[14] = system: Alpha-1A adrenergic receptor (Oryctolagus cuniculus); experiment: Antagonist inhibition of noradrenaline-stimulated contractions of rabbit bladderneck (RBN) for Alpha-1A adrenergic receptor

Structure (SMILES)	Ki [1] [nM]	Ki [2] [nM]	Ki [3] [nM]	also measured
Cc1c[nH]c(=O)n(CC(C)(C)CN2CCN(c3ccccc3OCC(F)(F)F)CC2)c1=O	126	3.98	398	
Cc1n[nH]c(=O)n(CCCN2CCN(c3ccccc3OCC(F)(F)F)CC2)c1=O	7.94	0.316	39.8	
Cc1c[nH]c(=O)n(CCCN2CCN(c3ccccc3OCC(F)(F)F)CC2)c1=O	12.6	0.251	31.6	
COc1c[nH]c(=O)n(CCCN2CCN(c3ccc(F)cc3OCC(F)(F)F)CC2)c1=O	31.6		158	
Cc1c[nH]c(=O)n(CCCN2CCN(c3ccc(F)cc3OCC(F)(F)F)CC2)c1=O	63.1			bioavailability [4]: 100%; bioavailability [5]: 78%; half-life [6]: 2.8 h; clearance [7]: 4.33 mL/min/kg; half-life [8]: 2.5 h; Vd [9]: 0.93 L/kg
Cc1cn(CCCN2CCN(c3ccccc3OCC(F)(F)F)CC2)c(=O)[nH]c1=O	20	2	100	
CN(C)c1c[nH]c(=O)n(CCCN2CCN(c3ccc(F)cc3OCC(F)(F)F)CC2)c1=O	100		200	
Cc1c[nH]c(=O)n(CCN2CCN(c3ccc(F)cc3OCC(F)(F)F)CC2)c1=O	2.51	0.501	15.8	
C[C@]1(O)C(=O)N(CCCN2CCN(c3ccc(F)cc3OCC(F)(F)F)CC2)C(=O)N[C@H]1O	126	5.01	251	Relative rate metabolism (Canis familiaris): 0; bioavailability [4]: 100%; bioavailability [5]: 111%; half-life [6]: 10 h; clearance [7]: 4.17 mL/min/kg; Ratio [10]: 33; pA2/pKB [11]: 6.6; Ratio [12]: 63; half-life [8]: 11 h; Vd [9]: 4 L/kg; Ratio [13]: 79; pA2/pKB [14]: 8.5
Cc1cc(=O)n(CCCN2CCN(c3ccc(F)cc3OCC(F)(F)F)CC2)c(=O)[nH]1	50.1	1.58	158	
O=c1[nH]c2ccccc2c(=O)n1CCCN1CCN(c2ccccc2OCC(F)(F)F)CC1	2	0.0631	5.01	Ratio [10]: 32; pA2/pKB [11]: 8.4; Ratio [12]: 79; Ratio [13]: 4; pA2/pKB [14]: 9
